Laboratory results as given in the array DNA melting data of Ke et al. (doi:10.1101/2024.01.08.574731).

Columns and labels:
[1] = folding enthalpy; higher = less favourable; fluorescence melt of hairpins on a sequencing array, two-state fit; details: sodium 0.088 M
Summary of the method: (§1)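 On a sequenced MiSeq flow cell, library hairpins with annealed Cy3 and quencher oligos were imaged for Cy3 fluorescence in 2.5 °C steps up to 60 °C, in 50 mM Na-HEPES pH 8.0, 25 mM NaCl. Normalisation used pre-quench Cy3 and control constructs. Bootstrapped two-state fits gave melting temperature and folding enthalpy, combined by inverse variance across four replicates and with fitted temperatures raised by 9.35 °C to match UV melts.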

[2] = melting temperature; fluorescence melt of hairpins on a sequencing array, two-state fit, raised by 9.35 °C to match UV melts; details: sodium 0.088 M
Summary of the method: as §1

Row | Sequence | folding enthalpy [1] | Tm [2]
1 | GATCTCATAAGAGATC ((((((....)))))) | -38.7 kcal/mol | 52.3 °C
2 | GATCTCATATGAGATC ((((((....)))))) | -43.8 kcal/mol | 54.2 °C
3 | GATCTCATGAGAGATC ((((((....)))))) | -32 kcal/mol | 54.2 °C
4 | GATCTCATGTGAGATC ((((((....)))))) | -36.2 kcal/mol | 52.9 °C
5 | GATCTCATTGAGATC ((((((...)))))) | -34.9 kcal/mol | 54.2 °C
6 | GATCTCCACCGAGATC ((((((....)))))) | -37.2 kcal/mol | 51.9 °C
7 | GATCTCCATGGAGATC ((((((....)))))) | -42 kcal/mol | 57.4 °C
8 | GATCTCCCCAGAGATC ((((((....)))))) | -42.9 kcal/mol | 55.7 °C
9 | GATCTCCCCGAGATC ((((((...)))))) | -36.9 kcal/mol | 55.3 °C
10 | GATCTCCCCTGAGATC ((((((....)))))) | -45.1 kcal/mol | 51.6 °C
11 | GATCTCCCGGAGATC ((((((...)))))) | -37.4 kcal/mol | 53.8 °C
12 | GATCTCCCTGGAGATC ((((((....)))))) | -43.7 kcal/mol | 59.4 °C
13 | GATCTCCGCGGAGATC ((((((....)))))) | -50.1 kcal/mol | 60.9 °C
14 | GATCTCCGTAGAGATC ((((((....)))))) | -42 kcal/mol | 55.1 °C
15 | GATCTCCTCAGAGATC ((((((....)))))) | -37.7 kcal/mol | 55.9 °C
16 | GATCTCGACGGAGATC ((((((....)))))) | -48.4 kcal/mol | 54.3 °C
17 | GATCTCGATGGAGATC ((((((....)))))) | -33.4 kcal/mol | 52.9 °C
18 | GATCTCGCAGAGATC ((((((...)))))) | -30.5 kcal/mol | 68 °C
19 | GATCTCGCCAGAGATC ((((((....)))))) | -37.1 kcal/mol | 69 °C
20 | GATCTCGCCCGAGATC ((((((....)))))) | -39.2 kcal/mol | 56.2 °C
21 | GATCTCGCGCGAGATC ((((((....)))))) | -48.4 kcal/mol | 62.5 °C
22 | GATCTCGCTGGAGATC ((((((....)))))) | -36.8 kcal/mol | 54.3 °C
23 | GATCTCGGAAACAAGATC (((((.(....).))))) | -15 kcal/mol | 29 °C
24 | GATCTCGGACGAGATC ((((((....)))))) | -35.1 kcal/mol | 60.3 °C

Row | Sequence | folding enthalpy [1] | Tm [2]
25 | GATCTCGGAGGAGATC ((((((....)))))) | -44.4 kcal/mol | 55.7 °C
26 | GATCTCGGATGAGATC ((((((....)))))) | -33.7 kcal/mol | 57 °C
27 | GATCTCGGTGGAGATC ((((((....)))))) | -4.26 kcal/mol | 68.6 °C
28 | GATCTCGTACGAGATC ((((((....)))))) | -39.7 kcal/mol | 61.7 °C
29 | GATCTCGTCAGAGATC ((((((....)))))) | -37.5 kcal/mol | 68.5 °C
30 | GATCTCGTCGAGATC ((((((...)))))) | -31.1 kcal/mol | 55.7 °C
31 | GATCTCGTGGAGATC ((((((...)))))) | -39 kcal/mol | 54.5 °C
32 | GATCTCGTGTGAGATC ((((((....)))))) | -37 kcal/mol | 53.1 °C
33 | GATCTCGTTGGAGATC ((((((....)))))) | -42.3 kcal/mol | 54.2 °C
34 | GATCTCTAGAGAGATC ((((((....)))))) | -40.9 kcal/mol | 51 °C
35 | GATCTCTAGGAGATC ((((((...)))))) | -39.1 kcal/mol | 52.9 °C
36 | GATCTCTAGTGAGATC ((((((....)))))) | -36.9 kcal/mol | 50.3 °C
37 | GATCTCTATAGAGATC ((((((....)))))) | -38.7 kcal/mol | 55 °C
38 | GATCTCTCAGAGATC ((((((...)))))) | -33.8 kcal/mol | 54.2 °C
39 | GATCTCTCCGGAGATC ((((((....)))))) | -39.6 kcal/mol | 56.2 °C
40 | GATCTCTCTGGAGATC ((((((....)))))) | -42.8 kcal/mol | 54.8 °C
41 | GATCTCTCTTGAGATC ((((((....)))))) | -37.9 kcal/mol | 53.5 °C
42 | GATCTCTGGGAGATC ((((((...)))))) | -34.7 kcal/mol | 53.6 °C
43 | GATCTCTGTGGAGATC ((((((....)))))) | -37.1 kcal/mol | 57.2 °C
44 | GATCTCTTAGAGATC ((((((...)))))) | -38.9 kcal/mol | 53.1 °C
45 | GATCTCTTCTGAGATC ((((((....)))))) | -39.8 kcal/mol | 54.7 °C
46 | GATCTCTTGTGAGATC ((((((....)))))) | -48.6 kcal/mol | 53.1 °C
47 | GATCTCTTTAGAGATC ((((((....)))))) | -44.9 kcal/mol | 61.8 °C
48 | GATCTCTTTCGAGATC ((((((....)))))) | -28.2 kcal/mol | 52.2 °C

Row | Sequence | folding enthalpy [1] | Tm [2]
49 | GATCTGAATCAGATC ((((((...)))))) | -34 kcal/mol | 44.7 °C
50 | GATCTGACAACAGATC ((((((....)))))) | -36.6 kcal/mol | 46.5 °C
51 | GATCTGACATCAGATC ((((((....)))))) | -33.5 kcal/mol | 48.3 °C
52 | GATCTGACGCCAGATC ((((((....)))))) | -33.5 kcal/mol | 48.6 °C
53 | GATCTGACTACAGATC ((((((....)))))) | -36.9 kcal/mol | 49.5 °C
54 | GATCTGAGGCAGATC ((((((...)))))) | -31.4 kcal/mol | 47.5 °C
55 | GATCTGAGGGCAGATC ((((((....)))))) | -33.4 kcal/mol | 47.7 °C
56 | GATCTGATACCAGATC ((((((....)))))) | -40.8 kcal/mol | 47.1 °C
57 | GATCTGATTCCAGATC ((((((....)))))) | -34 kcal/mol | 48.5 °C
58 | GATCTGCAGACAGATC ((((((....)))))) | -40 kcal/mol | 51.2 °C
59 | GATCTGCCCACAGATC ((((((....)))))) | -37 kcal/mol | 52.4 °C
60 | GATCTGCCCGCAGATC ((((((....)))))) | -46.4 kcal/mol | 59.7 °C
61 | GATCTGCGACCAGATC ((((((....)))))) | -35 kcal/mol | 46.6 °C
62 | GATCTGCGCACAGATC ((((((....)))))) | -38.3 kcal/mol | 52.8 °C
63 | GATCTGCGCCAGATC ((((((...)))))) | -35.3 kcal/mol | 50.8 °C
64 | GATCTGCGCTCAGATC ((((((....)))))) | -39.7 kcal/mol | 49.3 °C
65 | GATCTGCGGGCAGATC ((((((....)))))) | -42.9 kcal/mol | 60.7 °C
66 | GATCTGCGTTCAGATC ((((((....)))))) | -37.5 kcal/mol | 48.8 °C
67 | GATCTGCTAACAGATC ((((((....)))))) | -37.1 kcal/mol | 50.4 °C
68 | GATCTGCTAGCAGATC ((((((....)))))) | -48.5 kcal/mol | 60.9 °C
69 | GATCTGCTCACAGATC ((((((....)))))) | -36.9 kcal/mol | 51.6 °C
70 | GATCTGCTGACAGATC ((((((....)))))) | -39.7 kcal/mol | 50.5 °C
71 | GATCTGCTGCCAGATC ((((((....)))))) | -39.2 kcal/mol | 49.8 °C
72 | GATCTGCTGTCAGATC ((((((....)))))) | -32.2 kcal/mol | 51.6 °C

Row | Sequence | folding enthalpy [1] | Tm [2]
73 | GATCTGGAAGCAGATC ((((((....)))))) | -37.8 kcal/mol | 50.8 °C
74 | GATCTGGAGGCAGATC ((((((....)))))) | -31.1 kcal/mol | 48.1 °C
75 | GATCTGGCACAGATC ((((((...)))))) | -38.8 kcal/mol | 58.4 °C
76 | GATCTGGCACCAGATC ((((((....)))))) | -41.3 kcal/mol | 55.1 °C
77 | GATCTGGCATCAGATC ((((((....)))))) | -46.2 kcal/mol | 54.6 °C
78 | GATCTGGCCACAGATC ((((((....)))))) | -39.6 kcal/mol | 59.8 °C
79 | GATCTGGCGACAGATC ((((((....)))))) | -44.1 kcal/mol | 55.8 °C
80 | GATCTGGCGTCAGATC ((((((....)))))) | -31.8 kcal/mol | 50.9 °C
81 | GATCTGGCTGCAGATC ((((((....)))))) | -36.3 kcal/mol | 50 °C
82 | GATCTGGGAAACCAGACC (.(((((....))))).) | -16.1 kcal/mol | 38.5 °C
83 | GATCTGGGAAACTGGATC ((((..(....)..)))) | -26.2 kcal/mol | 35.2 °C
84 | GATCTGGGCGCAGATC ((((((....)))))) | -37.7 kcal/mol | 53.5 °C
85 | GATCTGGGCTCAGATC ((((((....)))))) | -39.3 kcal/mol | 52.8 °C
86 | GATCTGGTTCAGATC ((((((...)))))) | -36.5 kcal/mol | 49.9 °C
87 | GATCTGGTTCCAGATC ((((((....)))))) | -47.1 kcal/mol | 53.5 °C
88 | GATCTGTACTCAGATC ((((((....)))))) | -36.1 kcal/mol | 50.2 °C
89 | GATCTGTCACCAGATC ((((((....)))))) | -39.4 kcal/mol | 49.4 °C
90 | GATCTGTCAGCAGATC ((((((....)))))) | -40.7 kcal/mol | 51.7 °C
91 | GATCTGTTACCAGATC ((((((....)))))) | -42.4 kcal/mol | 50.5 °C
92 | GATCTGTTCACAGATC ((((((....)))))) | -35.1 kcal/mol | 56.9 °C
93 | GATCTGTTCGCAGATC ((((((....)))))) | -47.6 kcal/mol | 53.4 °C
94 | GATCTGTTGCCAGATC ((((((....)))))) | -36.9 kcal/mol | 50.5 °C
95 | GATCTGTTGGCAGATC ((((((....)))))) | -40.3 kcal/mol | 54.2 °C
96 | GATCTTAAACAAGATC ((((((....)))))) | -24.9 kcal/mol | 38.7 °C
